In article PMC12329029 (Scientific Reports, 2025):

Key:
[1] = system: proapoptotic Bax in MDA-MB-231 cells; assay: Bax concentration in cell lysates; format: cell-based, human; details: 20 µM, 24 h
Procedure, shortened: (§1)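 MDA-MB-231 cells were grown in DMEM with 10% FBS and 1% penicillin/streptomycin at 37 °C, 5% CO2. They were reseeded in phenol-red-free DMEM with 10% CPSR1, used near 80% confluence and exposed to 20 µM for 24 h; untreated cells were the control. Cells were trypsinised, washed thrice in cold PBS, spun at 1000× g for 5 min at 4 °C, and 1.5 × 10^6 cells were lysed. Supernatants were frozen at −70 °C. Target protein was measured by antibody-precoated high-sensitivity kit. Three independent experiments in duplicate; one-way ANOVA with Tukey test.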

[2] = system: Akt protein in MDA-MB-231 cells; assay: Akt concentration in cell lysates; format: cell-based, human; details: 20 µM, 24 h, control 8.22 U/mL
Procedure, shortened: as §1

[3] = system: p53 tumour suppressor in MDA-MB-231 cells; assay: p53 concentration in cell lysates; format: cell-based, human; details: 20 µM, 24 h
Procedure, shortened: as §1

[4] = system: MCF-7; details: read-out: activity against MCF-7 breast cancer cells in vitro; cited from earlier work

Structure (SMILES): C[C@H]1[C@H](C)CC[C@]2(C(=O)O)CC[C@]3(C)C(=CC[C@@H]4[C@@]5(C)CC[C@H](O)C(C)(C)[C@@H]5CC[C@]43C)[C@H]12 [Ursolic acid 1, Ursolic acid]
- concentration of Bax [1]: 760 pg/mL
- concentration of Akt [2]: 4.49 U/mL
- change of p53 level vs control [3]: increased the p53 concentration, but the values were statistically insignificant

Structure (SMILES): CC(=O)OC1CCC2(C)C(CCC3(C)C2CC=C2C4CC(C)(C)CCC4(C(=O)n4ccc(=O)[nH]c4=O)CCC23C)C1(C)C (stereo not drawn) [1-[(3β)-3-(acetyloxy)-28-oxoolean-12-en-28-yl]-2,4(1 H,3 H)-pyrimidinedione]
- IC50 [4]: < 100 nM
